Measured values taken from ChEMBL document CHEMBL1158503, “Design and preliminary structure-activity relationship of redox-silent semisynthetic tocotrienol analogues as inhibitors for breast cancer proliferation and invasion” (Bioorg Med Chem, 2010).
Active and inactive are the calls of the source. The calls are words filed in the database; no cut-off is given here.

How the values were obtained:
MDA-MB-231 [1] = test: Antiinvasive activity in human MDA-MB-231 at 5 uM after 24 hrs by BME cell invasion assay; assay type: functional, cell-based
Summary of the method: (§1)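 Cultrex 96-well BME invasion kit (Boyden-type, 8 µm PET membrane), BME 1X coat set overnight at 37 °C. 50,000 MDA-MB-231 cells in serum-free RPMI put in the top chamber with compound at 5 µM. The lower chamber held RPMI with 10% FBS, fibronectin and 10 nM fMLP as chemoattractants. Migration ran 24 h at 37 °C. Invaded cells were loaded with calcein-AM for 1 h and read by fluorescence (ex 485/em 520 nm).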

MCF7 = test: Antiproliferative activity against human MCF7 cells after 96 hrs by MTT assay; assay type: functional, cell-based; details: MCF7, 96 h
Summary of the method: (§2)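 Cells were grown in RPMI with 10% FBS, 2 mmol/L glutamine and penicillin/streptomycin at 37 °C, 5% CO2. They were seeded at 8 × 10^3 cells/well and left to attach for 24 h. Medium was then changed to serum-free RPMI containing compound at 20, 10, 5 or 2 µM for 96 h. MTT was added for 4 h, then solubilized, and A570 read. Cell number came from a hemocytometer standard curve. IC50 was taken by nonlinear regression of log concentration vs cells/well.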

MDA-MB-231 [2] = test: Antiproliferative activity against human MDA-MB-231 cells after 96 hrs by MTT assay; assay type: functional, cell-based; details: MDA-MB-231, 96 h; summary of the method: as §2
MDA-MB-231 [3] = test: Antiinvasive activity in human MDA-MB-231 assessed as cell migration at 5 uM after 24 hrs by BME cell invasion assay; assay type: functional, cell-based; summary of the method: as §1
[4] = Inhibition of EGF-dependent mouse +SA cells growth; assay type: functional, +SA cell
[5] = Antiproliferative activity against mouse +SA cells after 4 days by MTT assay; assay type: functional, cell-based; details: +SA cell, 96 h
Summary of the method: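 +SA mouse mammary epithelial cells were kept in serum-free medium with 10 ng/mL EGF and 10 µg/mL insulin as mitogens. They were plated at 5 × 10^4 cells/well, 6 wells/group, and fed compound at 0.01–1000 µM. Viable cell number was measured by MTT after 4 days of culture.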

[6] = Ratio of IC50 for gamma-tocotrienol to IC50 for drug against mouse +SA cells after 4 days by MTT assay; assay type: functional, +SA cell

CC(C)=CCC/C(C)=C/CC/C(C)=C/CC[C@]1(C)CCc2c(C)c(OC/C=C(\C)CC/C=C(\C)CCC=C(C)C)c(C)c(C)c2O1
Activity (MDA-MB-231 [1]): inactive

CC(C)=CCC/C(C)=C/CC/C(C)=C/CC[C@]1(C)CCc2cc(OC/C=C(\C)CC/C=C(\C)CCC=C(C)C)c(C)c(C)c2O1
Activity (MDA-MB-231 [1]): inactive

Cc1c(C)c2c(c(C)c1OC(=O)[C@@H](N)CCCCN)CC[C@@](C)(CCCC(C)CCCC(C)CCCC(C)C)O2 (some centres undefined)
IC50 (MCF7): 12 µM

COc1cccc(COc2c(C)c(C)c3c(c2C)CC[C@@](C)(CC/C=C(\C)CC/C=C(\C)CCC=C(C)C)O3)c1
Activity (MDA-MB-231 [1]): inactive

CC(C)=CCC/C(C)=C/CC/C(C)=C/CC[C@]1(C)CCc2cc(OC(=O)NS(=O)(=O)c3ccccc3)cc(C)c2O1
IC50 (MDA-MB-231 [2]): > 10 µM | IC50 (MCF7): 6.1 µM

CC(C)=CCC/C(C)=C/CC/C(C)=C/CC[C@]1(C)CCc2c(C)c(OC(=O)NS(=O)(=O)c3ccccc3)c(C)c(C)c2O1
IC50 (MDA-MB-231 [2]): > 10 µM | IC50 (MCF7): 4.5 µM

CC(C)=CCC/C(C)=C/CC/C(C)=C/CC[C@]1(C)CCc2cc(OC(=O)Nc3ccccc3)cc(C)c2O1
IC50 (MDA-MB-231 [2]): > 10 µM | IC50 (MCF7): > 20 µM

CC(C)=CCC/C(C)=C/CC/C(C)=C/CC[C@]1(C)CCc2cc(OC(=O)Nc3ccccc3)c(C)c(C)c2O1
IC50 (MDA-MB-231 [2]): > 10 µM | IC50 (MCF7): > 20 µM

CC(C)=CCC/C(C)=C/CC/C(C)=C/CC[C@]1(C)CCc2cc(OC(=O)NC(=O)Oc3ccccc3)c(C)c(C)c2O1
IC50 (MCF7): > 20 µM

CC(C)=CCC/C(C)=C/CC/C(C)=C/CC[C@]1(C)CCc2cc(OC/C=C(\C)CC/C=C(\C)CCC=C(C)C)cc(C)c2O1
Activity (MDA-MB-231 [1]): inactive

COc1cccc(COc2cc3c(c(C)c2C)O[C@](C)(CC/C=C(\C)CC/C=C(\C)CCC=C(C)C)CC3)c1
Activity (MDA-MB-231 [1]): inactive

CC(C)=CCC/C(C)=C/CC/C(C)=C/CC[C@]1(C)CCc2cc(O)cc(C)c2O1 [DELTA-TOCOTRIENOL]
IC50 (MDA-MB-231 [2]): > 10 µM | IC50 (MCF7): 15.5 µM

CC(C)=CCC/C(C)=C/CC/C(C)=C/CC[C@]1(C)CCc2c(C)c(OC(=O)NCc3ccccc3)c(C)c(C)c2O1
IC50 (MDA-MB-231 [2]): 7.2 µM | IC50 (MCF7): > 20 µM | Activity (MDA-MB-231 [3]): 8%

CC(C)=CCC/C(C)=C/CC/C(C)=C/CC[C@]1(C)CCc2cc(OC(=O)NCc3ccccc3)c(C)c(C)c2O1
IC50 (MDA-MB-231 [2]): > 10 µM | IC50 (MCF7): > 20 µM | Activity (MDA-MB-231 [1]): Active

COc1cc(COc2c(C)c(C)c3c(c2C)CC[C@@](C)(CC/C=C(\C)CC/C=C(\C)CCC=C(C)C)O3)cc(OC)c1
Activity (MDA-MB-231 [1]): inactive

CC(C)=CCC/C(C)=C/CC/C(C)=C/CC[C@]1(C)CCc2cc(OC(=O)NS(=O)(=O)c3ccc(C)cc3)cc(C)c2O1
IC50 (MDA-MB-231 [2]): 6.6 µM | IC50 (MCF7): > 20 µM | Activity (MDA-MB-231 [1]): Active

Cc1c(C)c2c(c(C)c1OC(=O)CCC(=O)O)CC[C@@](C)(CCCC(C)CCCC(C)CCCC(C)C)O2 (some centres undefined)
IC50 (MCF7): > 368 µM

CC(C)=CCC/C(C)=C/CC/C(C)=C/CC[C@]1(C)CCc2cc(OCCC(C)C)c(C)c(C)c2O1
Activity (MDA-MB-231 [1]): inactive

CC(C)=CCC/C(C)=C/CC/C(C)=C/CC[C@]1(C)CCc2c(C)c(O)c(C)c(C)c2O1 [ALPHA-TOCOTRIENOL]
IC50 (MDA-MB-231 [2]): > 10 µM | IC50 (MCF7): > 20 µM

CC(C)=CCC/C(C)=C/CC/C(C)=C/CC[C@]1(C)CCc2cc(O)c(C)c(C)c2O1 [GAMMA-TOCOTRIENOL]
inhibition (INH) [4]: 50% | IC50 (MDA-MB-231 [2]): > 10 µM | IC50 (MCF7): 11.4 µM

CC(C)=CCCOc1cc2c(c(C)c1C)O[C@](C)(CC/C=C(\C)CC/C=C(\C)CCC=C(C)C)CC2
Activity (MDA-MB-231 [1]): inactive

CC(C)=CCC/C(C)=C/CC/C(C)=C/CC[C@]1(C)CCc2cc(OC(=O)NS(=O)(=O)c3ccccc3)c(C)c(C)c2O1
IC50 (MDA-MB-231 [2]): > 10 µM | IC50 (MCF7): > 20 µM

CC(C)=CCC/C(C)=C/CC/C(C)=C/CC[C@]1(C)CCc2cc(OC(=O)NS(=O)(=O)c3ccc(Cl)cc3)c(C)c(C)c2O1
IC50 (MDA-MB-231 [2]): > 10 µM | IC50 (MCF7): > 20 µM

Cc1cc(C)c2c(c1C)O[C@](C)(CCCC(C)CCCC(C)CCCC(C)C)CC2 (some centres undefined)
IC50 (MCF7): 329 µM

COc1cc(COc2cc3c(c(C)c2C)O[C@](C)(CC/C=C(\C)CC/C=C(\C)CCC=C(C)C)CC3)cc(OC)c1
Activity (MDA-MB-231 [1]): inactive

CC(C)=CCC/C(C)=C/CC/C(C)=C/CC[C@]1(C)CCc2cc(OC(=O)NS(=O)(=O)c3ccc(Cl)cc3)cc(C)c2O1
IC50 (MDA-MB-231 [2]): > 10 µM | IC50 (MCF7): > 20 µM

COc1cc2c(c(C)c1C)O[C@](C)(CC/C=C(\C)CC/C=C(\C)CCC=C(C)C)CC2
Activity (MDA-MB-231 [1]): inactive

CC(C)=CCC/C(C)=C/CC/C(C)=C/CC[C@]1(C)CCc2c(C)c(OC(=O)NC(=O)Oc3ccccc3)c(C)c(C)c2O1
IC50 (MDA-MB-231 [2]): > 10 µM | IC50 (MCF7): > 20 µM

CC(C)=CCC/C(C)=C/CC/C(C)=C/CC[C@]1(C)CCc2cc(OC(=O)NCc3ccccc3)cc(C)c2O1
IC50 (MDA-MB-231 [2]): > 10 µM | IC50 (MCF7): > 20 µM

CC(C)=CCC/C(C)=C/CC/C(C)=C/CC[C@]1(C)CCc2cc(OC(=O)NC(=O)Oc3ccccc3)cc(C)c2O1
IC50 (MCF7): 5.6 µM

CC(C)=CCC/C(C)=C/CC/C(C)=C/CC[C@]1(C)CCc2cc(OC(=O)NS(=O)(=O)c3ccc(C)cc3)c(C)c(C)c2O1
IC50 [5]: 2 µM | Ratio IC50 [6]: 2 | IC50 (MDA-MB-231 [2]): > 10 µM | IC50 (MCF7): 2.4 µM

CC(C)=CCC/C(C)=C/CC/C(C)=C/CC[C@]1(C)CCc2c(C)c(OC(=O)NS(=O)(=O)c3ccc(C)cc3)c(C)c(C)c2O1
IC50 (MDA-MB-231 [2]): > 10 µM | IC50 (MCF7): 6.1 µM

CC(C)=CCC/C(C)=C/CC/C(C)=C/CC[C@]1(C)CCc2c(C)c(OC(=O)Nc3ccccc3)c(C)c(C)c2O1
IC50 (MDA-MB-231 [2]): > 10 µM | IC50 (MCF7): > 20 µM

CC(C)=CCC/C(C)=C/CC/C(C)=C/CC[C@]1(C)CCc2c(C)c(OC(=O)NS(=O)(=O)c3ccc(Cl)cc3)c(C)c(C)c2O1
IC50 (MDA-MB-231 [2]): > 10 µM | IC50 (MCF7): 5.1 µM
